{"data": "Assay results pooled from the literature", "ABCB1": "ATP-dependent translocase ABCB1 (ABCB1, Homo sapiens, UniProt P08183)", "note": "Lines come from different studies, so protocols differ."}
{"Compound": "COCCc1ccc(OCC(O)CNC(C)C)cc1 (centres unmarked)", "tested on": "ABCB1", "system": "MDCK-MDR1", "setting": "5 µM", "endpoint": "Papp B→A", "result": "31.5 ×10⁻⁶ cm/s"}
{"Compound": "Cc1cc(-c2ccc(C(F)(F)F)cn2)[nH]c1C(=O)N[C@@H](CN)c1ncc(CO)s1", "tested on": "Cf2Th-CCR5", "assay": "cell growth or viability, MTS", "setting": "48 h", "endpoint": "CC50", "result": "> 47 µM"}
{"Compound": "O=C(CCCCCCC(=O)Nc1ccc(CC[18F])cc1)NO", "tested on": "LNCaP", "system": "male nude, tumour", "setting": "intravenous, 2 h, tumour-bearing", "endpoint": "tracer uptake", "result": "1.5 %ID/g"}
{"Compound": "COc1ccc(S(=O)(=O)ON=C2C=C(C)C(=O)C(C)=C2)cc1", "tested on": "LNCaP", "assay": "cell growth or viability", "endpoint": "CC50", "result": "3.54 µM"}
{"Compound": "CC1(C)CCC2(CC1)N[C@@H](C(=O)N[C@@H]1CC[C@@H](C(N)=O)OC1)[C@H](c1ccnc(Cl)c1F)[C@]21C(=O)Nc2cc(Cl)ccc21", "tested on": "ABCB1", "system": "Caco-2", "setting": "10 µM, 2 h", "endpoint": "efflux ratio", "result": 9.3}
{"Compound": "O=C(O)CSc1nnc(Br)n1-c1ccc(C2CC2)c2ccccc12", "tested on": "Multidrug and toxin extrusion protein 2 (SLC47A2, Homo sapiens, UniProt Q86VL8)", "assay": "transporter uptake, inhibitor", "system": "HEK293", "setting": "1 µM, 2 min", "endpoint": "inhibition", "result": "-21%"}
{"Compound": "CC[C@@H]1CN(C(=O)NCC(F)(F)F)C[C@@H]1c1cnc2cnc3[nH]ccc3n12", "system": "beagle dog, plasma", "setting": "oral, 1 mg/kg, single dose", "endpoint": "MRT(0-t)", "result": "9.27 h"}
{"Compound": "O=C1CC(N(CCc2ccccc2)C(=S)Nc2ccccc2)C(=O)N1c1ccc(Br)cc1 (centres unmarked)", "tested on": "Jurkat", "assay": "cell growth or viability, ATP luminescence", "setting": "18 h", "endpoint": "CC50", "result": "< 20 µM"}
{"Compound": "CC(C)CCC[C@@H](C)[C@H]1CC[C@H]2[C@@H]3CC=C4C[C@@H](OC(=O)CCC(=O)NCCCC[C@H](NC(=O)[C@H]5CCCN5C(=O)[C@H](CCC(=O)O)NC(=O)[C@H](C)NC(=O)[C@@H](NC(=O)C[C@H](O)[C@H](CC(C)C)NC(=O)[C@H](CC(N)=O)NC(=O)[C@@H](NC(=O)[C@H](CCC(=O)O)NC(=O)CNC(=O)[C@@H](CCCCN)NC(=O)CNC(=O)[C@H](CC(C)C)NC(=O)[C@@H]5CCCN5C(=O)[C@@H](CCCCN)NC(=O)[C@H](Cc5ccccc5)NC(=O)[C@H](Cc5ccc(O)cc5)NC(=O)[C@@H]5CCCN5C(=O)[C@@H](N)Cc5ccc(O)cc5)C(C)C)C(C)C)C(N)=O)CC[C@]4(C)[C@H]3CC[C@]12C", "system": "aqueous buffer", "setting": "pH 6.5", "endpoint": "thermodynamic solubility", "result": "> 500 µg/mL"}
{"Compound": "CCn1cnc2c(=O)[nH]c(N)nc21.NCCNCCN.[Pt+2]", "tested on": "Jurkat", "assay": "cell growth or viability, WST-1", "endpoint": "IC50", "result": "> 100 µM"}
{"Compound": "CC1=NN(c2ccc(C)c(C)c2)C(=O)/C1=N\\Nc1cccc(-c2cccc(C(=O)O)c2)c1O", "tested on": "LN-229", "assay": "cell growth or viability", "setting": "72 h", "endpoint": "IC50", "result": "20 to 30 µM"}
{"Compound": "Cc1cc(-c2ccc(C(F)(F)F)cn2)[nH]c1C(=O)N[C@H](CN)c1nc(CO)cs1", "tested on": "Cf2Th-CCR5", "assay": "cell growth or viability, MTS", "setting": "48 h", "endpoint": "CC50", "result": "> 47 µM"}
{"Compound": "C[C@]12CCCN1CC1=NNC(=O)c3cc(F)cc4[nH]c2c1c34", "tested on": "ABCB1", "system": "MDCK-MDR1", "setting": "1 µM", "endpoint": "Papp B→A", "result": "36.4 ×10⁻⁶ cm/s"}
{"Compound": "CC[C@H](C)[C@H](NC(=O)[C@H](Cc1ccccc1)NC(=O)[C@H](Cc1ccc(O)cc1)NC(=O)[C@@H]1CCCN1C(=O)[C@@H](N)Cc1ccc(O)cc1)C(=O)N1CCC[C@H]1C(=O)N[C@@H](CC(C)C)C(=O)N[C@H](CCCCN)C(=O)NCC(=O)NCC(=O)N[C@@H](CCC(=O)O)C(=O)N[C@H](C(=O)N[C@@H](CC(N)=O)C(=O)N[C@@H](CC(C)C)[C@@H](O)CC(=O)N[C@H](C(=O)N[C@@H](C)C(=O)N[C@@H](CCC(=O)O)C(=O)N1CCC[C@@H]1C(=O)N[C@@H](CCCCNC(=O)CCC(=O)O[C@H]1CC[C@@]2(C)C(=CC[C@H]3[C@@H]4CC[C@H]([C@H](C)CCCC(C)C)[C@@]4(C)CC[C@@H]32)C1)C(N)=O)C(C)C)C(C)C", "system": "aqueous buffer", "setting": "pH 6.5", "endpoint": "thermodynamic solubility", "result": "< 1 µg/mL"}
